Source: ChEMBL document CHEMBL1139391, “Synthesis and structure-activity relationship of benzetimide derivatives as human CXCR3 antagonists” (Bioorg Med Chem Lett, 2008)

Tests used:
[1] = biological target: T1, C-C chemokine receptor type 1 (Homo sapiens) (UniProt P32246); assay: Displacement of [125I]MIP1alpha from human CCR1 expressed in CHO cells at 10 uM; type: cell-based
T1 sequence (whole entry): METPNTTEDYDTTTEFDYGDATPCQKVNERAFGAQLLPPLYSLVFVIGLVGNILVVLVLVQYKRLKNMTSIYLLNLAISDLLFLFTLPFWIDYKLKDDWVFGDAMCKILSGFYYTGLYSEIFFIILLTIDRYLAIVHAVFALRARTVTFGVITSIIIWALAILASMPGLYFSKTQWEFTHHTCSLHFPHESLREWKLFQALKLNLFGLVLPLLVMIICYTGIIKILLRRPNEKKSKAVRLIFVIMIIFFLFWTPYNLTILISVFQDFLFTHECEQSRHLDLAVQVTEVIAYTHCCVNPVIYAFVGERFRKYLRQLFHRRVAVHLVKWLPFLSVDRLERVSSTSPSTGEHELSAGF

[2] = biological target: C-C chemokine receptor type 2 (Homo sapiens) (UniProt P41597); assay: Displacement of [125I]MCP1 from human CCR2 expressed in CHO cells at 10 uM; type: cell-based
C-C chemokine receptor type 2 (Homo sapiens), sequence (P41597 whole entry, looked up): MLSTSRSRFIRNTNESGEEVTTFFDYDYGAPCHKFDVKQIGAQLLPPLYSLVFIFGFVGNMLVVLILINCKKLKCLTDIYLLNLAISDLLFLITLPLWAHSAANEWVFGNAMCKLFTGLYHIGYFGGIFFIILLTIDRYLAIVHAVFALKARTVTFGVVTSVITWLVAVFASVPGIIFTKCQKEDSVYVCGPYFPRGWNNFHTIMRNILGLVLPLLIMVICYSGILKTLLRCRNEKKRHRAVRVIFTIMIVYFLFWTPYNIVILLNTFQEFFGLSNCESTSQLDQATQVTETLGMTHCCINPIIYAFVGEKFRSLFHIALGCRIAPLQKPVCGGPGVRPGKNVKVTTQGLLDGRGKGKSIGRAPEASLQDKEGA

[3] = biological target: T2, C-C chemokine receptor type 4 (Homo sapiens) (UniProt P51679); assay: Displacement of [125I]TARC from human CCR4 expressed in CHO cells at 10 uM; type: cell-based
T2 sequence (whole entry): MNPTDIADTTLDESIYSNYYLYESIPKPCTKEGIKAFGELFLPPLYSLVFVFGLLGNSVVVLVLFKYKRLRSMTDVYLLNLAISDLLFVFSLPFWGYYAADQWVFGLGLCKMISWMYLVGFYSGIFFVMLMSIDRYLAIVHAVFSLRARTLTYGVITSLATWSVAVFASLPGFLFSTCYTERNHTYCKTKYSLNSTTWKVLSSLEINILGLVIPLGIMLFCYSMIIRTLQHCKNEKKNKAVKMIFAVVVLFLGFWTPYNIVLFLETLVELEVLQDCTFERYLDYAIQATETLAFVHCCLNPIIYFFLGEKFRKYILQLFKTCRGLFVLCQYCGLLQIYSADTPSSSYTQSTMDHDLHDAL

[4] = biological target: Interleukin-8 receptors, CXCR1/CXCR2 (Homo sapiens) (UniProt P25025+P25024); assay: Displacement of [125I]IL8 from human CXCR1/2 expressed in CHO cells at 10 uM; type: cell-based
[5] = biological target: T3, CX3C chemokine receptor 1 (Homo sapiens) (UniProt P49238); assay: Displacement of [125I]fractalkine from human […] expressed in CHO cells at 10 uM; type: cell-based
T3 sequence (whole entry): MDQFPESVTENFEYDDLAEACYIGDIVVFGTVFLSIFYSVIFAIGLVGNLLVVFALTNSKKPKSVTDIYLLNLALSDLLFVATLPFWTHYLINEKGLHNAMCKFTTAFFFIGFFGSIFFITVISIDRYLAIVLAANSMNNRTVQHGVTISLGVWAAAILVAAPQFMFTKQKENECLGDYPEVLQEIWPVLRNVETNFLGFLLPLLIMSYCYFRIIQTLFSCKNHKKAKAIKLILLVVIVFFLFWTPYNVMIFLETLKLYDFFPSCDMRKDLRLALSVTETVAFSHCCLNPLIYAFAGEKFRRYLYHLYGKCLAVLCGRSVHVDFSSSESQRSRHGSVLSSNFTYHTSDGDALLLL

[6] = biological target: T4, C-X-C chemokine receptor type 3 (Homo sapiens, UniProt P49682); assay: Antagonist activity at human CXCR3 expressed in CHO cells assessed as inhibition of ITAC-stimulated [35S]GTPgammaS binding pretreated 30 mins before ITAC challenge; type: functional, cell-based
T4 sequence (P49682 whole entry): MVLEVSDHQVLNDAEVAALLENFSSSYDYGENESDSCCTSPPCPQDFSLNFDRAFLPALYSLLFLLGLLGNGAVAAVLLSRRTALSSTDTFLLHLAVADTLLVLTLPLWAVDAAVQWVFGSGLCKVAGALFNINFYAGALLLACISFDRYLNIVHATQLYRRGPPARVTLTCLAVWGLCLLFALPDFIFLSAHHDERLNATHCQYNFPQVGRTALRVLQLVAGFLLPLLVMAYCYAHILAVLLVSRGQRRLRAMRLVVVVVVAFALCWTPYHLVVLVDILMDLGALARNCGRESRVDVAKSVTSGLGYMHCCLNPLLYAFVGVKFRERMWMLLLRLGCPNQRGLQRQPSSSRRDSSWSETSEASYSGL

[7] = biological target: T5, Muscarinic acetylcholine receptor M1 (Homo sapiens, UniProt P11229); assay: Binding affinity to human muscarinic M1 receptor
T5 sequence (P11229 whole entry): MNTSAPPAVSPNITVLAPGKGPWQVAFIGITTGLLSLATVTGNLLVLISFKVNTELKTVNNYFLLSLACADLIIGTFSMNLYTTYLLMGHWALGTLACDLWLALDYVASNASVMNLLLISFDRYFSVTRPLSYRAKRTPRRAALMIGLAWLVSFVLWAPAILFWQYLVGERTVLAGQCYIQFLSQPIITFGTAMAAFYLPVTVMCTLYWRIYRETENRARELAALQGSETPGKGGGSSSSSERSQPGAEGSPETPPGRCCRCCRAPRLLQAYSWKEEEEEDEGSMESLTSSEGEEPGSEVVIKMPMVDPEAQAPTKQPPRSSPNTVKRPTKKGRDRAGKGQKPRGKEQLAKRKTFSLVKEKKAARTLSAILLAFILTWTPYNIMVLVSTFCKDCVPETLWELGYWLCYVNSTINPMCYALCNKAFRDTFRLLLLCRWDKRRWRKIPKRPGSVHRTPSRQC

[8] = biological target: T6, Muscarinic acetylcholine receptor M2 (Homo sapiens, UniProt P08172); assay: Binding affinity to human muscarinic M2 receptor
T6 sequence (P08172 whole entry): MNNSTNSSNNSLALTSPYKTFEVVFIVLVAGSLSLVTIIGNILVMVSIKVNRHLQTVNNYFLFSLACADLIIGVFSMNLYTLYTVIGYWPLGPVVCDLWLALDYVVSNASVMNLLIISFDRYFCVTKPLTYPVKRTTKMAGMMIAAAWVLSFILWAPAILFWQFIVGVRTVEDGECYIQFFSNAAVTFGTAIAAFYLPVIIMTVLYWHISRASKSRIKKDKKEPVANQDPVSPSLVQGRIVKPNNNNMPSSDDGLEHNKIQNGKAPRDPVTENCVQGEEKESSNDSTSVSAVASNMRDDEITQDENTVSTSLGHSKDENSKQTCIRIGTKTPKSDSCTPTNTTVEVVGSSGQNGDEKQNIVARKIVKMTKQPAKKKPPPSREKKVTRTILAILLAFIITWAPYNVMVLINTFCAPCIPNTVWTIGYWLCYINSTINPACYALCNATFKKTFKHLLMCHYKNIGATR

[9] = biological target: Muscarinic acetylcholine receptor M3 (Homo sapiens, UniProt P20309); assay: Binding affinity to human muscarinic M3 receptor
Muscarinic acetylcholine receptor M3, sequence (P20309 whole entry): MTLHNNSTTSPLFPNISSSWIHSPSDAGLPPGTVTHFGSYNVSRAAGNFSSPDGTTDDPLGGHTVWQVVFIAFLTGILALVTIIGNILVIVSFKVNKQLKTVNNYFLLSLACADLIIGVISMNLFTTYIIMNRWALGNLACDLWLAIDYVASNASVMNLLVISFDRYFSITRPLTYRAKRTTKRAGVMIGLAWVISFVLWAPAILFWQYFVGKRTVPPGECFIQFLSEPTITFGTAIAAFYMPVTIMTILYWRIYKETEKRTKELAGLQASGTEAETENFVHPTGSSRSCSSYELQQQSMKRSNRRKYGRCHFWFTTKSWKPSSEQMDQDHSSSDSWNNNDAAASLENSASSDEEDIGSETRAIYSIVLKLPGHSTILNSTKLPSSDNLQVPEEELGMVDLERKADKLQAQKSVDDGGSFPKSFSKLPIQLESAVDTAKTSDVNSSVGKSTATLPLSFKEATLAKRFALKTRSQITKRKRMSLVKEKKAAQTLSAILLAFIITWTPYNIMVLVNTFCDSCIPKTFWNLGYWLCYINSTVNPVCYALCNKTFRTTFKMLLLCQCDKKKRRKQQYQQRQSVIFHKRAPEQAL

[10] = test system: PBMC; assay: Reduction of ITAC-induced migration in PHA/IL-2 activated human PBMC pretreated 10 mins before ITAC challenge after 3 hrs by fluorescent plate reader; type: functional, cell-based
Procedure, shortened: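 Cells pre-incubated with compound for 10 min at 25 °C. 80,000 cells per well placed on the filter topside, in 6-fold replicates. Lower wells held 3 nM human ITAC. After 3 h at 37 °C, non-migrated cells were removed and migrated cells quantified by fluorescence plate reader.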

[11] = biological target: T4, C-X-C chemokine receptor type 3; assay: Displacement of [125I]ITAC from CXCR3 in PHA/IL-2 activated human PBMC pretreated 30 mins before [125I]ITAC challenge after 1 hr by liquid scintillation counter
Procedure, shortened: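 Pre-incubated with compound for 30 min. 80 pM [125I]-ITAC (2000 Ci/mmol) added for 60 min at 4 °C. Harvested on polyethyleneimine-presoaked GF/B filters; radioactivity counted by liquid scintillation.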

Row | Compound | inhibition [1] [%] | inhibition [2] [%] | inhibition [3] [%] | inhibition [4] [%] | inhibition [5] [%] | IC50 [6] [nM] | IC50 [7] [nM] | IC50 [8] [nM] | IC50 [9] [nM] | IC50 [10] [nM] | IC50 [11] [nM]
1 | O=C1CCC(c2ccccc2)(C2CCN(Cc3ccc(Br)cc3)CC2)C(=O)N1 (stereo in doubt; (-)-1a) [listing 1 of 2 here] | < 25 | < 25 | < 25 | < 25 | < 25 | – | – | – | – | – | –
2 | O=C1CCC(c2ccccc2)(C2CCN(Cc3ccc(Br)cc3)CC2)C(=O)N1 (stereo in doubt; (-)-1a) [listing 2 of 2 here] | – | – | – | – | – | 610 | 9600 | > 10000 | > 10000 | 690 | 330
